Test results taken from ChEMBL document CHEMBL4190330, “Discovery of Potent and Selective A2A Antagonists with Efficacy in Animal Models of Parkinson's Disease and Depression” (ACS Med Chem Lett, 2017).

Legend:
[1] = target: T1, Adenosine receptor A2a (Homo sapiens, UniProt P29274); test: Displacement of [3H]ZM241385 from human A2A receptor expressed in HEK293 cell membranes after 90 mins radioligand binding assay
Outline: (§1)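 Membranes from HEK-293 cells overexpressing the relevant human adenosine receptor subtype; all points in triplicate; Ki derived from 8-concentration IC50 curves.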

[2] = target: T2, Adenosine receptor A1 (Homo sapiens, UniProt P30542); test: Displacement of [3H]-DPCPX from human A1 receptor expressed in HEK293 cell membranes after 90 mins radioligand binding assay; outline: as §1
T2 sequence (P30542 whole entry): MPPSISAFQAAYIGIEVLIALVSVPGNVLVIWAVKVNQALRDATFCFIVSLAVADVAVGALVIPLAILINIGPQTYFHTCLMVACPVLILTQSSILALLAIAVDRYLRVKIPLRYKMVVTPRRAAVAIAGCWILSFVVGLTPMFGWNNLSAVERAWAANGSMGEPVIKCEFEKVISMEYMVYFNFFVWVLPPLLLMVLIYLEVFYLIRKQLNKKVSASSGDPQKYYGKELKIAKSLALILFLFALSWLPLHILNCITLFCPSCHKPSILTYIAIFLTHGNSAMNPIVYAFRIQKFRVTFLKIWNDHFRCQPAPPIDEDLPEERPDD

[3] = target: T1, Adenosine receptor A2a; test: Antagonist activity at human A2A receptor expressed in HEK293 cell membranes assessed as reduction in CGS-21680-induced cAMP level pretreated for 15 mins followed by CGS-21680 addition measured after 30 mins by HTRF assay; format: functional, cell-based
Outline: (§2)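 HTRF-based cAMP functional assay; each compound tested at 12 concentrations, every point in triplicate; Ki given as mean of two independent experiments (n=2).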

[4] = target: Adenosine receptor A2a (Rattus norvegicus, UniProt P30543); test: Antagonist activity at rat A2A receptor assessed as reduction in CGS-21680-induced cAMP level pretreated for 15 mins followed by CGS-21680 addition measured after 30 mins by HTRF assay; format: functional; outline: as §2
Sequence of Adenosine receptor A2a (Rattus norvegicus, UniProt P30543) (P30543 whole entry): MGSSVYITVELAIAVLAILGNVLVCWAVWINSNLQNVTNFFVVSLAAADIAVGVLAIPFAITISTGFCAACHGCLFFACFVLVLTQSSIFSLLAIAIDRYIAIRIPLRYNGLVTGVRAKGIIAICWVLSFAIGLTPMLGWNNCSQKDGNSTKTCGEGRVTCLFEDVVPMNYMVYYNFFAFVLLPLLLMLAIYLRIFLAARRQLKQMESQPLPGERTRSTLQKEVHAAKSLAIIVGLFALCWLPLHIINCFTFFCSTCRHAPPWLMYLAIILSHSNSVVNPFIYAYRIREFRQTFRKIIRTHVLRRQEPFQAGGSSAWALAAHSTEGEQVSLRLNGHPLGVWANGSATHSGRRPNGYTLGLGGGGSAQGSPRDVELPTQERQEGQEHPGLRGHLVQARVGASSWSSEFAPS

[5] = species: Homo sapiens; test: Selectivity ratio of Ki for displacement of [3H]-DPCPX from human A1 receptor expressed in HEK293 cell membranes to Ki for displacement of [3H]ZM241385 from human A2A receptor expressed in HEK293 cell membranes
Outline: (§3)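 Radioligand binding used membranes from HEK-293 cells overexpressing each human adenosine receptor isoform. Points were run in triplicate, and 8-concentration IC50 curves were plotted to give Ki. The selectivity value is the Ki at the off-target isoform divided by the Ki at hA2A.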

[6] = species: Homo sapiens; test: Selectivity ratio of Ki for displacement of [3H]-MRS-1754 from human A2B receptor expressed in HEK293 cell membranes to Ki for displacement of [3H]ZM241385 from human A2A receptor expressed in HEK293 cell membranes; outline: as §3
[7] = species: Homo sapiens; test: Selectivity ratio of Ki for displacement of [3H]-HEMADO from human A3 receptor expressed in HEK293 cell membranes to Ki for displacement of [3H]ZM241385 from human A2A receptor expressed in HEK293 cell membranes; outline: as §3
[8] = Solubility of the compound at pH 7.4; format: physicochemical; settings: buffer
[9] = Metabolic stability in rat liver microsomes; format: ADME, microsome
[10] = Metabolic stability in human liver microsomes; format: ADME, microsome
[11] = target: T3, Adenosine receptor A1 (Homo sapiens) (UniProt P30542); test: Displacement of [3H]-DPCPX from human A1 receptor expressed in HEK293 cell membranes at 1 uM after 90 mins radioligand binding assay relative to control
T3 sequence (whole entry): T2 sequence (P30542 whole entry)

T1 sequence (P29274 whole entry): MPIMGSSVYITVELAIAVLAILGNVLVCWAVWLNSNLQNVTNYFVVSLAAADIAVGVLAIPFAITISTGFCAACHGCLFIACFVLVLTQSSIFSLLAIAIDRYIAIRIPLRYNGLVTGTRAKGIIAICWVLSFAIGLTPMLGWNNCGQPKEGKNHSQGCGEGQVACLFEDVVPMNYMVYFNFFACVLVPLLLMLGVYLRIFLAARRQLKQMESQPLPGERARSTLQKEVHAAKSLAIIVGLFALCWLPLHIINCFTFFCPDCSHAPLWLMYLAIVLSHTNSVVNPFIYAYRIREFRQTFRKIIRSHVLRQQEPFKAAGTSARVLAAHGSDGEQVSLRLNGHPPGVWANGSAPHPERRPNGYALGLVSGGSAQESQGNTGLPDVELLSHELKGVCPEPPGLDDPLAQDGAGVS

Row | Structure (SMILES) | Ki [1] [nM] | Ki [2] [nM] | Ki [3] [nM] | Ki [4] [nM] | solubility [8] [µM] | Stability [9] | Stability [10] | inhibition [11] [%] | Ratio Ki [5] | Ratio Ki [6] | Ratio Ki [7]
1 | Cn1c(=O)n(CCN2CCN(c3ccc(C#N)cc3)CC2)c2nc(N)n3nc(-c4ccco4)nc3c21 | 0.6 | 5000 | 0.3 | 1.15 | < 2 | Stable | Stable | – | > 8000 | > 8000 | > 8000
2 | COCCOc1ccc(N2CCN(CCn3c(=O)n(C)c4c3nc(N)n3nc(-c5ccco5)nc43)CC2)cc1F | 0.7 | – | – | – | – | Stable | Stable | 68 | – | – | –
3 | Cn1c(=O)n(CCN2CCN(c3ccc(OC4CCOCC4)cc3)CC2)c2nc(N)n3nc(-c4ccco4)nc3c21 | 0.3 | – | 0.26 | – | – | Stable | Stable | 56 | – | – | –
4 | COCCOc1ccc(N2CCN(CCn3c(=O)n(C)c4c3nc(N)n3nc(-c5ccco5)nc43)CC2)cc1 | 2 | 1700 | 0.42 | 0.28 | < 6 | Stable | Stable | – | 850 | > 3000 | > 2000
5 | Cn1c(=O)n(CCN2CCN(c3ccc(OCCOC4CC4)cc3)CC2)c2nc(N)n3nc(-c4ccco4)nc3c21 | 2 | – | – | – | – | Stable | Stable | 66 | – | – | –
6 | COc1ccc(N2CCN(CCn3c(=O)n(C)c4c3nc(N)n3nc(-c5ccco5)nc43)CC2)cn1 | 4.5 | – | – | – | – | Stable | Stable | 61 | – | – | –
7 | COCCOc1cc(F)c(N2CCN(CCn3c(=O)n(C)c4c3nc(N)n3nc(-c5ccco5)nc43)CC2)cc1F | 0.9 | – | 1.2 | – | – | Stable | Stable | 58 | – | – | –
8 | COc1ccc(N2CCN(CCn3c(=O)n(C)c4c3nc(N)n3nc(-c5ccco5)nc43)CC2)c(F)c1 | 0.4 | – | 0.06 | 0.06 | – | Stable | Stable | 45 | – | – | –
9 | Cn1c(=O)n(CCN2CCN(c3ccc(OC4CCOC4)cc3)CC2)c2nc(N)n3nc(-c4ccco4)nc3c21 (stereo not given) | 0.2 | – | 0.22 | – | – | Stable | Stable | 49 | – | – | –
10 | Cc1nc2cc(N3CCN(CCn4c(=O)n(C)c5c4nc(N)n4nc(-c6ccco6)nc54)CC3)c(F)cc2o1 | 0.4 | – | 0.15 | 0.05 | – | Stable | Stable | 48 | – | – | –
11 | Cn1c(=O)n(CCN2CCN(c3ccc(OC(F)F)cc3)CC2)c2nc(N)n3nc(-c4ccco4)nc3c21 | 1.9 | – | 0.27 | 1.07 | – | Stable | Stable | 34 | – | – | –
12 | COCC(C)(C)Oc1ccc(N2CCN(CCn3c(=O)n(C)c4c3nc(N)n3nc(-c5ccco5)nc43)CC2)cc1 | 0.5 | – | 2.1 | 0.72 | – | Stable | Stable | 36 | – | – | –
13 | Cn1c(=O)n(CCN2CCN(c3ccc(C(F)(F)F)cc3)CC2)c2nc(N)n3nc(-c4ccco4)nc3c21 | 3.1 | – | – | – | – | Stable | Stable | 57 | – | – | –

Further compounds by falling Ki [1], results first:

Row | Ki [1] [nM] | Ki [2] [nM] | Ki [3] [nM] | Ki [4] [nM] | solubility [8] [µM] | Stability [9] | Stability [10] | inhibition [11] [%] | Structure (SMILES) | Ratio Ki [5] | Ratio Ki [6] | Ratio Ki [7]
14 | 6.4 | – | 1.2 | 11.1 | – | Stable | Stable | 19 | COCCOc1ccc(N2CCN(CCn3c(=O)n(C)c4c3nc(N)n3nc(-c5nccs5)nc43)CC2)cc1 | – | – | –
15 | 1.7 | – | 0.4 | 0.65 | – | Stable | Stable | 61 | Cc1ccc(N2CCN(CCn3c(=O)n(C)c4c3nc(N)n3nc(-c5ccco5)nc43)CC2)nc1 | – | – | –
16 | 1.4 | – | 1.1 | 0.74 | – | Stable | Stable | 45 | Cc1ccc(N2CCN(CCn3c(=O)n(C)c4c3nc(N)n3nc(-c5ccco5)nc43)CC2)cc1 | – | – | –
17 | 1.2 | – | 0.9 | – | – | Stable | Stable | 58 | Cn1c(=O)n(CCN2CCN(c3nc(C(F)(F)F)cs3)CC2)c2nc(N)n3nc(-c4ccco4)nc3c21 | – | – | –
18 | 1 | – | 0.21 | 0.58 | – | Stable | Stable | 58 | COc1ccc(N2CCN(CCn3c(=O)n(C)c4c3nc(N)n3nc(-c5ccco5)nc43)CC2)cc1 | – | – | –
19 | 1 | – | 0.07 | – | – | Stable | Stable | 32 | Cn1c(=O)n(CCN2CCN(c3ccc(F)cc3F)CC2)c2nc(N)n3nc(-c4ccco4)nc3c21 | – | – | –
20 | 0.6 | – | – | – | – | Stable | Stable | 65 | COCCOc1c(F)cc(N2CCN(CCn3c(=O)n(C)c4c3nc(N)n3nc(-c5ccco5)nc43)CC2)cc1F | – | – | –
21 | 0.5 | – | 0.5 | 3.9 | – | Stable | Stable | 63 | COCCOc1cccc(N2CCN(CCn3c(=O)n(C)c4c3nc(N)n3nc(-c5ccco5)nc43)CC2)c1 | – | – | –
22 | 0.5 | – | 0.4 | – | – | Stable | Stable | 50 | Cn1c(=O)n(CCN2CCN(c3ccc(C#N)c(F)c3)CC2)c2nc(N)n3nc(-c4ccco4)nc3c21 | – | – | –
23 | 0.4 | – | 1.5 | 0.42 | – | Stable | Stable | 56 | COCC(C)Oc1ccc(N2CCN(CCn3c(=O)n(C)c4c3nc(N)n3nc(-c5ccco5)nc43)CC2)cc1 (stereo not given) | – | – | –
24 | 0.3 | – | 0.25 | – | – | Stable | Stable | 50 | Cn1c(=O)n(CCN2CCN(c3ccc(OC4CC4)cc3)CC2)c2nc(N)n3nc(-c4ccco4)nc3c21 | – | – | –
